Hits are enriched below; roughly 2.5% of the tested compounds scored in any of these assays.
TRPC6 act: mouse TRPC6 channel activators, primary screen, cell-based, HEK293, membrane potential dye; Short transient receptor potential channel 6 (Mus musculus), Q61143; HEK293-TRPC6 membrane potential dye fluorescence; hits give high values; B-score at 10 µM; 0.13% of 310,000 active; AID 2550, 2010;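 active means B-score of the integrated fluorescence ratio above library mean plus 3 SD, and starting fluorescence ratio within library mean plus 5 SD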;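 further: higher score means more depolarization so channel activation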
DSG3 Ab inh: inhibitors of pemphigus antibody binding to DSG3, primary screen, biochemical, bead-based, flow cytometry, scFv-GFP; Desmoglein-3 (Homo sapiens), P32926; DSG3-coupled beads, scFv-anti-DSG3-GFP binding; hits give low values; binding (percent of control), % at 10 µM; 0.48% of 310,000 active; AID 588358, 2011;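 active means binding more than 3 SD below its plate's average and above zero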;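 further: hits lower antibody fragment binding to DSG3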
Target sequence (P32926 whole entry, looked up, the tested form may be a part): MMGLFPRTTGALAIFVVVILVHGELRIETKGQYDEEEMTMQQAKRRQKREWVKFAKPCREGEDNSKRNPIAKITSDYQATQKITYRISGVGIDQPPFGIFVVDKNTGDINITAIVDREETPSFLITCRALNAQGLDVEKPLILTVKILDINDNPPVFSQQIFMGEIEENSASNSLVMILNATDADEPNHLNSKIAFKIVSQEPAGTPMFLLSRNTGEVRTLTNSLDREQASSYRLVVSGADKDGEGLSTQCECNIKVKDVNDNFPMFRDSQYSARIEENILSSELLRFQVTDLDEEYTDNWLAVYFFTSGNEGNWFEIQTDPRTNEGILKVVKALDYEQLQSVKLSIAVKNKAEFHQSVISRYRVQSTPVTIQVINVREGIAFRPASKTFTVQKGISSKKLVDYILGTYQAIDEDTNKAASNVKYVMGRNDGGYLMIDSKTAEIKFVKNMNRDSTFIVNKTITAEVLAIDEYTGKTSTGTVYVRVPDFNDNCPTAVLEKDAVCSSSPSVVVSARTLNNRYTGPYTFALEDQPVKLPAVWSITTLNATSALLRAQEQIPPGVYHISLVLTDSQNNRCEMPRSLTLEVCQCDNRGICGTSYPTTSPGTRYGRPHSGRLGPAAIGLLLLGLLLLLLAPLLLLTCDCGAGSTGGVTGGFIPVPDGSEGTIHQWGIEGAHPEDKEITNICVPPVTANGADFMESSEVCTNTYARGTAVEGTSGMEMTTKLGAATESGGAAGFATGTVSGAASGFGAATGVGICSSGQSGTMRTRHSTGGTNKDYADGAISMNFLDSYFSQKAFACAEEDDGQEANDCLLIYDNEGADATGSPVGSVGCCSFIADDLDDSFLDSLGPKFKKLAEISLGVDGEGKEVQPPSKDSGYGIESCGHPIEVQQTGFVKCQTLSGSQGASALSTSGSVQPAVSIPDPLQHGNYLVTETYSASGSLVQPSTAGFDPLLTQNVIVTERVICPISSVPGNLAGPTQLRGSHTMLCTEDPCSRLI
TRPC4 block: inhibitors of mouse TRPC4 channel, primary screen, Fluo4 calcium, HEK293 TRPC4beta/mu-opioid cells; Short transient receptor potential channel 4 (Mus musculus), Q9QUQ5; 0.39% of 300,000 active; DAMGO-evoked Fluo4 calcium flux; hits give low values; B-score at 10 µM; AID 2247, 2010;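 active means B-score over 3 SD under the library average, no early fluorescence shift, positive overall ratio signal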
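Test system – stable TRPC4beta/mu-opioid receptor HEK293 cells · Probe or stimulus – DAMGO, a submaximal dose followed by a maximal one · Dosing – one concentration per compound · Signal – Fluo4 calcium fluorescence by kinetic imaging, 5 s 1 Hz baseline · Evaluation – per-well B score of integrated baseline-normalized Fluo4 ratio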
TRPC6 inh: mouse TRPC6 channel inhibitors, primary screen, cell-based, HEK293, membrane potential dye. 1.1% of 310,000 active. AID 2553, 2010. B-score at 10 µM. ACh-evoked depolarization; hits give low values;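 active means B-score under library mean minus 3 SD, initial fluorescence not abnormally high, positive integrated signal ratio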;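 further: B-score derived from integrated fluorescence ratio over the kinetic read; more negative B-score means stronger inhibition of depolarization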
TRPC4 potent: positive allosteric modulators of TRPC4, primary screen, cell-based, mouse TRPC4beta, HEK293 mu-opioid, Fluo-4 calcium; DAMGO EC20, Fluo-4 Ca2+ flux; hits give high values; B-score at 10 µM; 0.42% of 310,000 active; AID 2227, 2009;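 active means B-score of calcium response area above 5 SD of library B-scores, with initial fluorescence ratio within 5 SD of library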
TRPC4 act: activators of mouse TRPC4 channel, primary screen, Fluo4 calcium, HEK293 TRPC4beta/mu-opioid cells; Short transient receptor potential channel 4 (Mus musculus), Q9QUQ5; 0.49% of 310,000 active; B-score at 10 µM; Fluo4 calcium fluorescence; hits give high values;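 active means B-score above 5 SD of library B-scores, and initial fluorescence ratio not above library mean plus 5 SD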;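 further: positive B-score marks a calcium rise read as TRPC4 activation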
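System – HEK293 cells stably co-expressing mouse TRPC4beta and mu-opioid receptor · Signal – Fluo4 calcium-sensitive dye fluorescence, kinetic, 1 Hz baseline · Benchmarks – buffer (low) and maximal DAMGO (high) · Read-out – B score of integrated fluorescence ratio per well · Incubation – dye loading 45 min room temperature, 110 s kinetic read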
Hits are given with their value; i = inactive; nt = no result shown.

SMILES | TRPC6 act | DSG3 Ab inh | TRPC4 block | TRPC6 inh | TRPC4 potent | TRPC4 act
CC(=O)c1ccc(N2CCN(C(=O)C(=O)c3c(C)[nH]c4ccccc34)CC2)cc1 | i | i | i | i | 10 | i
CCOc1ccccc1-n1c(SCC(=O)Nc2nccs2)nnc1-c1ccoc1C | i | i | -6 | i | i | i
CCOC(=O)N1CCC(NC(=O)c2cn(-c3ccc(OC)cc3)c(=O)c3ccccc23)CC1 | i | i | i | i | i | i
CC1CCN(CCNC(=O)C2CCCN(S(=O)(=O)c3cccc4nsnc34)C2)CC1 (configuration not stated) | i | i | i | i | 12 | i
COc1ccc(C2=NOC(C(=O)Nc3cccc(O)c3)C2)cc1 (configuration not stated) | i | 82 | i | i | i | i
CN(C)C(CNC(=O)c1cc2ccccc2oc1=O)c1ccccc1 (configuration not stated) | i | i | -6 | i | i | 87
COc1ccc([N+](=O)[O-])cc1NC(=O)C(C)Sc1nc(-c2ccccc2)cs1 (configuration not stated) | i | i | i | i | i | i
COc1cc(NC(=O)CCN2CCN(C/C=C/c3ccccc3)CC2)cc(OC)c1 | i | i | i | i | 10 | 73
CC(C)(C)c1ccccc1NC(=O)NC1CCN(Cc2c(F)cccc2Cl)CC1 | i | i | i | i | i | 116
CCCCN(CC)CCNC(=O)C1CCCN(S(=O)(=O)c2cccc3nsnc23)C1 (configuration not stated) | i | i | i | i | i | 73
O=C(Nc1cccc(NC(=O)c2cccs2)c1)c1ccc2c(c1)OCCO2 | i | i | i | i | i | i
CCOc1ccc(NC(=O)N(CCN2CCOCC2)Cc2ccc3c(c2)CCCN3CC)cc1 | i | i | i | i | i | i
CCOC(=O)c1oc2ccccc2c1CN1CCCCC1 | i | i | -6 | i | i | i
CCC(CC)c1nnc(NC(=O)CSCC(=O)Nc2cc(C)on2)s1 | i | i | i | i | i | i
CN1CCN(CCOc2cccc(Cl)c2)CC1 | i | nt | i | i | 14 | i
O=C1CSc2cc(Cl)ccc2N1 | nt | i | nt | nt | nt | nt
CC(=O)Nc1sc(N/N=C/c2ccc(C)cc2)nc1-c1ccc(C)cc1 | i | nt | i | i | i | i
COc1cc(C(=O)NCC(c2cccs2)N2CCOCC2)c([N+](=O)[O-])cc1OC (configuration not stated) | i | i | i | i | i | i
CCOC(=O)c1c(NC(C)=O)sc(/C(C)=N/Nc2ccc(C(=O)O)cc2)c1C | i | i | i | i | i | i
Nc1[nH]n2c(=O)cc(-c3ccccc3)nc2c1N=Nc1ccc(S(N)(=O)=O)cc1 | i | i | i | i | i | i
CCOC(=O)c1sc(N2C(=O)C(O)=C(C(=O)c3ccco3)C2c2ccc([N+](=O)[O-])cc2)nc1C (configuration not stated) | i | i | i | i | i | i
C=CCNC(=S)/C(=C(/[O-])c1ccccc1Br)[n+]1ccccc1 | i | i | i | i | i | i
CCOC(=O)C(=O)N(Nc1ccccc1C)c1ccccc1C | i | i | i | i | i | i
c1ccc(-c2cnc(SCCN3CCOCC3)n2CC2CCCO2)cc1 (configuration not stated) | i | i | -5 | i | i | i
Cc1csc2c(N3CCN(S(=O)(=O)c4ccc(Cl)cc4)CC3)ncnc12 | i | i | i | i | 10 | i
SMILES | TRPC6 act | DSG3 Ab inh | TRPC4 block | TRPC6 inh | TRPC4 potent | TRPC4 act
CCCn1cc(C(=O)N(C)C2CCCN(Cc3ccccc3F)C2)c(C)n1 (configuration not stated) | i | i | i | i | i | i
CCCCc1c(C)c(C#N)c2nc3ccccc3n2c1NCCN(C)C | i | i | i | i | i | i
COc1ccc(Cn2c(=O)c3c(nc(NCCO)n3C)n(C)c2=O)cc1 | i | i | i | i | 12 | i
CC(C)(C)C1CCc2c(sc(NC(=O)C3CC=CCC3C(=O)O)c2C#N)C1 (configuration not stated) | i | i | -6 | i | i | i
COc1c(C)cc(C(=O)C2CCCN(Cc3cccc4nccnc34)C2)cc1C (configuration not stated) | i | i | i | i | i | 110
COc1ccc(-c2nn(CCC#N)cc2C(=O)Nc2cccc(C(=O)O)c2)cc1[N+](=O)[O-] | i | i | i | i | i | i
COc1ccc(-c2csc3ncnc(N4CCN(S(=O)(=O)c5ccc(C)cc5)CC4)c23)cc1 | i | 69 | i | i | i | i
CCOC(=O)C1CCN(c2cc3c(cc2NC(=O)c2cc(OC)ccc2Br)n(C)c(=O)n3C)CC1 | i | nt | i | i | 12 | i
CC(=O)Cn1ncc(N2CCOCC2)c(Cl)c1=O | i | i | i | i | i | i
O=C(CCc1ccc(Oc2cc([N+](=O)[O-])cc([N+](=O)[O-])c2)cc1)N1CCCCCC1 | i | i | -6 | i | i | 75
O=C(C1=C[C@H](c2ccc(C(F)(F)F)cc2)C[C@H](OCCCCO)O1)N1CCOCC1 | i | i | i | i | i | 133
COc1ccc(NC(=O)c2ccc3c(c2)S(=O)(=O)c2ccccc2C3=O)cc1 | i | 83 | i | i | i | i
COc1ccc(CNS(=O)(=O)c2cn(C)c(=O)n(C)c2=O)cc1 | i | i | i | i | i | i
COC(=O)c1c(-c2cccnc2)csc1NC(=O)c1ccc2c(c1)OCO2 | i | i | i | i | i | i
O=C(CN1CCCCC1)Nc1cc(Cl)ccc1Oc1ccccc1 | i | i | i | i | i | i
O=C(Cc1cccc2ccccc12)N/N=C/c1ccc2cccc(O)c2n1 | i | 59 | i | i | i | i
c1csc(-c2nc(NCC3CCCO3)c3ccccc3n2)c1 (configuration not stated) | i | nt | -8 | i | i | i
C#CCNC(=O)C1=C[C@H](c2csc3ccccc23)C[C@H](OCc2ccc(CO)cc2)O1 | i | i | i | i | i | 52
Cc1cc(Nc2ccc(C)c(C)c2)c2ccccc2n1 | i | i | -6 | i | i | i
c1ccc2c(N3CCCCC3)nc(N3CCCC3)nc2c1 | i | nt | i | i | i | i
COc1nc2ccccc2nc1CCC(=O)O | i | i | i | i | i | i
O=Cc1[nH]c2ccccc2c1N(C(=O)CCl)c1ccc([N+](=O)[O-])cc1 | i | i | i | i | i | 45
COc1cccc(-c2c(C(=O)N/N=C(\C)c3ccc(Cl)s3)nnn2-c2nonc2N)c1 | i | i | i | i | i | i
CCOc1ccc(Br)cc1C(=O)N/N=C/c1cccc(C)n1 | i | i | i | i | i | i
CC(=O)n1cc([C@H]2C=C(C(N)=O)O[C@@H](OCc3ccc(CO)cc3)C2)c2ccccc21 | i | i | i | i | i | 51
Cc1ccc(S(=O)(=O)N2CCOCC2)cc1C(=O)OCC(=O)NC1CC1 | nt | i | nt | nt | nt | nt

Screening data deposited in PubChem by several laboratories.
